In ChEMBL document CHEMBL1152541, “Staurosporine tethered peptide ligands that target cAMP-dependent protein kinase (PKA): optimization and selectivity profiling” (Bioorg Med Chem, 2009):
Each block holds one compound with its values, some of them ahead of it. *1 amine or outer side, *2 acyl side, *3 side chain or, on linkers, in order; H or OH if unused. Where a SMILES comes first, the peptide text is derived from it. Bridges are numbered along the chain shown (N, C = ends). [ ]: non-standard residue; d: D form. The star is where a group is joined. Staurosporine = CO[C@@H]1[C@H](N(C)*)C[C@H]2O[C@]1(C)n1c3ccccc3c3c4c(c5c6ccccc6n2c5c31)C(=O)NC4; Suc = O=C(CCC(=O)[*:2])[*:1]; Dap = NC[C@H](N)C(=O)O; βAla = NCCC(=O)O

What was measured:
[1] = target: Macrophage colony-stimulating factor 1 receptor (Homo sapiens) (UniProt P07333); experiment: Binding affinity to human CSF1R at 500 nM by cell-based competition binding assay relative to control in presence of DTT
Method in brief: (§1)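 Commercial (Ambit) competitive kinase-binding panel of 90 kinases measured the binding profile. Run under reducing conditions of 7.5 mM DTT. Binding is expressed relative to control.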

[2] = target: Mitogen-activated protein kinase 11 (Homo sapiens) (UniProt Q15759); experiment: Binding affinity to human p38beta at 500 nM by cell-based competition binding assay relative to control in presence of DTT
Chain of Mitogen-activated protein kinase 11 (Homo sapiens) (Q15759 whole entry): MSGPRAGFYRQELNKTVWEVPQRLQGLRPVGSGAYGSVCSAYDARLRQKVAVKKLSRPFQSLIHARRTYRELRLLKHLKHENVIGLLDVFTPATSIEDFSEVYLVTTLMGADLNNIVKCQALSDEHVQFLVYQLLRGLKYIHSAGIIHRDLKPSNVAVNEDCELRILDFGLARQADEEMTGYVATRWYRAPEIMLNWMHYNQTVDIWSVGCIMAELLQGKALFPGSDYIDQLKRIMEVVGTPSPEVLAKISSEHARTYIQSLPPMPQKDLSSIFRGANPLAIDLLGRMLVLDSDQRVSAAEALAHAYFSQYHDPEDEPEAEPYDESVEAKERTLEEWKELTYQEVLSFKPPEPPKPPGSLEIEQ

[3] = target: T1, Serine/threonine-protein kinase Chk1 (Homo sapiens) (UniProt O14757); experiment: Binding affinity to human CHEK1 at 500 nM by cell-based competition binding assay relative to control in presence of DTT; method in brief: as §1
T1 sequence (whole entry): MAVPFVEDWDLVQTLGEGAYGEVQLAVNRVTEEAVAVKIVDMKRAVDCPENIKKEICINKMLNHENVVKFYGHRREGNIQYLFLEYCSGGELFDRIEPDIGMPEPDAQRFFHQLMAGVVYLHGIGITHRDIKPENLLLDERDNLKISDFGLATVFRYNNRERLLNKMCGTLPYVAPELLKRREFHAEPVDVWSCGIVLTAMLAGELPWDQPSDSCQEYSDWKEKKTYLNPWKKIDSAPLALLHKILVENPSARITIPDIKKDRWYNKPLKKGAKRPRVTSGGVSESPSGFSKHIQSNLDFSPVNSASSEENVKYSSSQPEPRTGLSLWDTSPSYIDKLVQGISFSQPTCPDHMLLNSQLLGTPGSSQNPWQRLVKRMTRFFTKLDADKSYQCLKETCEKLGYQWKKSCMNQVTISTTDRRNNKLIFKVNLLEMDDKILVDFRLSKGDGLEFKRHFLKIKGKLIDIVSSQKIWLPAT

[4] = system: Mast/stem cell growth factor receptor Kit (Homo sapiens), P10721 [V559D,T670I]; experiment: Binding affinity to human KIT V559D,T670I mutant at 500 nM by cell-based competition binding assay relative to control in presence of DTT
Chain of Mast/stem cell growth factor receptor Kit (Homo sapiens), P10721 [V559D,T670I] (P10721 whole entry V559D/T670I): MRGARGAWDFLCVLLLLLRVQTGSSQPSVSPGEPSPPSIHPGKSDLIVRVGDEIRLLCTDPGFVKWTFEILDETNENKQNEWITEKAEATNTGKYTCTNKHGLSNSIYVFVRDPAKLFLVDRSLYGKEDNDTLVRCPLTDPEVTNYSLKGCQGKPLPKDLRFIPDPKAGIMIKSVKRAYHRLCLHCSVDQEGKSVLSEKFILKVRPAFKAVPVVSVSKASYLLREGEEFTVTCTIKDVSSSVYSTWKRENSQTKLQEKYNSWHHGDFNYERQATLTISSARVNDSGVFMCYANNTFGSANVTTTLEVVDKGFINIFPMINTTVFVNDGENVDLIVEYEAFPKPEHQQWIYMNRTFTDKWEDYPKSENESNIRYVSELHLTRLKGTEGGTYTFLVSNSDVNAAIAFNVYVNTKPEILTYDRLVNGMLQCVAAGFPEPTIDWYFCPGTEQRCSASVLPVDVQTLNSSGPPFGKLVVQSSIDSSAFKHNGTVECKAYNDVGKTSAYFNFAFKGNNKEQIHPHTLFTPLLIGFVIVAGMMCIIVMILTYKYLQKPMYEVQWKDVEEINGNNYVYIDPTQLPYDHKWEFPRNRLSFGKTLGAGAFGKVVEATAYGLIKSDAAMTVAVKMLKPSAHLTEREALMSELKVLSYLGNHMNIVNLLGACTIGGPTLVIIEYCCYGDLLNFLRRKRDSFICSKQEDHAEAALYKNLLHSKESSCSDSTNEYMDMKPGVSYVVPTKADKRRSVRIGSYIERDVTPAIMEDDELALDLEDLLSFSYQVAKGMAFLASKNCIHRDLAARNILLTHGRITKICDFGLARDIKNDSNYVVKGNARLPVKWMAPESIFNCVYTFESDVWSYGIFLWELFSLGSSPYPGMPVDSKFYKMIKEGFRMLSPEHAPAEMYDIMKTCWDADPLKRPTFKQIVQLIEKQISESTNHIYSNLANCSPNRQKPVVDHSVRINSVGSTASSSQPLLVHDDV
Method in brief: (§2)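 Competition binding screen (Ambit) across a panel of 90 kinases, scoring test ligand displacement of each kinase's binding relative to control. The screen ran under reducing conditions with 7.5 mM DTT.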

[5] = target: Mast/stem cell growth factor receptor Kit (Homo sapiens) (UniProt P10721); experiment: Binding affinity to human KIT at 500 nM by cell-based competition binding assay relative to control in presence of DTT; method in brief: as §2
Chain of Mast/stem cell growth factor receptor Kit (Homo sapiens) (P10721 whole entry): as the sequence (P10721 whole entry V559D/T670I) above, with D559V, I670T counted along it

[6] = target: Serine/threonine-protein kinase PLK1 (Homo sapiens) (UniProt P53350); experiment: Binding affinity to human PLK1 at 500 nM by cell-based competition binding assay relative to control in presence of DTT
[7] = target: Phosphatidylinositol 4-phosphate 3-kinase C2 domain-containing subunit beta (Homo sapiens) (UniProt O00750); experiment: Binding affinity to human PIK3C2beta at 500 nM by cell-based competition binding assay relative to control in presence of DTT
[8] = target: RAC-alpha serine/threonine-protein kinase (Homo sapiens) (UniProt P31749); experiment: Binding affinity to human AKT1 at 200 nM by cell-based competition binding assay relative to control in presence of DTT
Chain of RAC-alpha serine/threonine-protein kinase (Homo sapiens) (P31749 whole entry): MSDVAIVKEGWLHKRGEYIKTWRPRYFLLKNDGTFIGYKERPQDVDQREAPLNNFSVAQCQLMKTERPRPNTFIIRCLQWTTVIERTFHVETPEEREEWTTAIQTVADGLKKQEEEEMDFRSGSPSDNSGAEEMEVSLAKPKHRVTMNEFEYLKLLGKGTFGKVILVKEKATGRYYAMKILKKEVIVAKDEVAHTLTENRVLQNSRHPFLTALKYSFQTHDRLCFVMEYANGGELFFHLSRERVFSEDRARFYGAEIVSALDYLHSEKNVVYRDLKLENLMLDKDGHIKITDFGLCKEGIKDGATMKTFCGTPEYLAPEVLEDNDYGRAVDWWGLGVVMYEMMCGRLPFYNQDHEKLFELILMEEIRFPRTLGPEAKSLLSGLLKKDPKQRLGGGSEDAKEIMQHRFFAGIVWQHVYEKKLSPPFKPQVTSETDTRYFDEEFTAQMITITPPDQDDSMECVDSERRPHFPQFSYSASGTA
Method in brief: (§3)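 Kinase binding profiling ran on a commercial (Ambit) competitive binding screen against a panel of 90 kinases. The screen used reducing conditions with 7.5 mM DTT. To withstand the DTT, the bivalent ligand was tested as its amide isostere, with the disulfide replaced. A staurosporine derivative carrying a 3 β-alanine linker was run as the reference compound.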

[9] = target: T2, Protein kinase C epsilon type (Homo sapiens) (UniProt Q02156); experiment: Binding affinity to human PRKCepsilon at 200 nM by cell-based competition binding assay relative to control in presence of DTT
T2 sequence (whole entry): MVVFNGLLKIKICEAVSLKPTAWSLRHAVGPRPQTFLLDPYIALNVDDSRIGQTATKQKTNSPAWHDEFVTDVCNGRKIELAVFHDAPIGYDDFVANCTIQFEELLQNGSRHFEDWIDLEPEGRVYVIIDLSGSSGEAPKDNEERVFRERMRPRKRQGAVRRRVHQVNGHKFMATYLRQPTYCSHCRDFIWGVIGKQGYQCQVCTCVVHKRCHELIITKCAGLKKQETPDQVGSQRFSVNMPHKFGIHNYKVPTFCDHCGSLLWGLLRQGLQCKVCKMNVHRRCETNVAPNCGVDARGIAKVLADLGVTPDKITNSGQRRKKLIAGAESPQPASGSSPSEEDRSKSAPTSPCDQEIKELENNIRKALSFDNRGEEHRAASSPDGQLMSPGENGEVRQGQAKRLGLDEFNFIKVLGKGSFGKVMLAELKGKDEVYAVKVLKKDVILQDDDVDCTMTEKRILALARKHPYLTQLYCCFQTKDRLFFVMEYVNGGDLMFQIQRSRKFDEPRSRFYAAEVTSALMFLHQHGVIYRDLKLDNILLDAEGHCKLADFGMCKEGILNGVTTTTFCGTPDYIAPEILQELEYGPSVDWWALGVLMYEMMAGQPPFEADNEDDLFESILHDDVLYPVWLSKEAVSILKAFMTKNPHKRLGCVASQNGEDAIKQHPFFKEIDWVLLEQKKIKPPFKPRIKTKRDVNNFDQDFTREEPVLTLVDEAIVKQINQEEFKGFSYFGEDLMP

[10] = target: Serine/threonine-protein kinase PLK3 (Homo sapiens) (UniProt Q9H4B4); experiment: Binding affinity to human PLK3 at 200 nM by cell-based competition binding assay relative to control in presence of DTT
Chain of Serine/threonine-protein kinase PLK3 (Homo sapiens) (Q9H4B4 whole entry, looked up): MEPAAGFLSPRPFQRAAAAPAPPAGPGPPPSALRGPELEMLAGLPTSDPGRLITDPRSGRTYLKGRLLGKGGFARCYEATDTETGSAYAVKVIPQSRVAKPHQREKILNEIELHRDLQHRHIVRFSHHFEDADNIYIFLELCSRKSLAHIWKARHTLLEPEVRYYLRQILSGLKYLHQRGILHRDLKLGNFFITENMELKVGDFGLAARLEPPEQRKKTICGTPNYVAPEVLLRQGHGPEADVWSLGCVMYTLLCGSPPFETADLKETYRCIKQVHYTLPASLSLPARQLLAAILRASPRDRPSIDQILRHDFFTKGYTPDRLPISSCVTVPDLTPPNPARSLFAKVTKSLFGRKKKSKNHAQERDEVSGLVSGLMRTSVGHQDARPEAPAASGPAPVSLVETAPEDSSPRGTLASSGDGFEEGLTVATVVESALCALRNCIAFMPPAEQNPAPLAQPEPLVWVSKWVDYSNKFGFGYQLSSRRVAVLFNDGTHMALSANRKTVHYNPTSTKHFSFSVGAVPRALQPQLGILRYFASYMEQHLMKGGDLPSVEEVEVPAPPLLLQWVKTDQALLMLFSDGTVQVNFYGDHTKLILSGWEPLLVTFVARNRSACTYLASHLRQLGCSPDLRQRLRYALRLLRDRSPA

[11] = target: Serine/threonine-protein kinase pim-3 (Homo sapiens) (UniProt Q86V86); experiment: Binding affinity to human PIM3 at 200 nM by cell-based competition binding assay relative to control in presence of DTT
[12] = system: Tyrosine-protein kinase ABL1 (Homo sapiens), P00519 [E255K]; experiment: Binding affinity to human ABL1 E255K mutant at 200 nM by cell-based competition binding assay relative to control in presence of DTT; method in brief: as §3
[13] = target: Cyclin-dependent kinase 19 (Homo sapiens) (UniProt Q9BWU1); experiment: Binding affinity to human CDK11 at 200 nM by cell-based competition binding assay relative to control in presence of DTT; method in brief: as §3
[14] = target: Fibroblast growth factor receptor 2 (Homo sapiens) (UniProt P21802); experiment: Binding affinity to human FGFR2 at 200 nM by cell-based competition binding assay relative to control in presence of DTT; method in brief: as §1
[15] = target: Mitogen-activated protein kinase 3 (Homo sapiens) (UniProt P27361); experiment: Binding affinity to human ERK1 at 50 nM by cell-based competition binding assay relative to control in presence of DTT; method in brief: as §1
Chain of Mitogen-activated protein kinase 3 (Homo sapiens) (P27361 whole entry, the tested form may be a part): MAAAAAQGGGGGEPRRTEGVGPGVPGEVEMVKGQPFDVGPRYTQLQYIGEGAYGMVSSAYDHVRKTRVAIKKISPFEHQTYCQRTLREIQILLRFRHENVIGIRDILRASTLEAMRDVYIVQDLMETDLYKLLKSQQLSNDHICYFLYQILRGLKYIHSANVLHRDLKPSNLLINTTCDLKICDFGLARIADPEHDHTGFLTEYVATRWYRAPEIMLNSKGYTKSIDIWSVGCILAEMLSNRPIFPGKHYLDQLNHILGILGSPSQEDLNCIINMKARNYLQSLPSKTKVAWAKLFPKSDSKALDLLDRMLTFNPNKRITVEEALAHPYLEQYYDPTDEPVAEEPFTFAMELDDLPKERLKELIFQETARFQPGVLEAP

[16] = target: Tyrosine-protein kinase JAK2 (Homo sapiens) (UniProt O60674); experiment: Binding affinity to human JAK2 kinase domain 2 at 50 nM by cell-based competition binding assay relative to control in presence of DTT; method in brief: as §2
Chain of Tyrosine-protein kinase JAK2 (Homo sapiens) (O60674 whole entry, the tested form may be a part): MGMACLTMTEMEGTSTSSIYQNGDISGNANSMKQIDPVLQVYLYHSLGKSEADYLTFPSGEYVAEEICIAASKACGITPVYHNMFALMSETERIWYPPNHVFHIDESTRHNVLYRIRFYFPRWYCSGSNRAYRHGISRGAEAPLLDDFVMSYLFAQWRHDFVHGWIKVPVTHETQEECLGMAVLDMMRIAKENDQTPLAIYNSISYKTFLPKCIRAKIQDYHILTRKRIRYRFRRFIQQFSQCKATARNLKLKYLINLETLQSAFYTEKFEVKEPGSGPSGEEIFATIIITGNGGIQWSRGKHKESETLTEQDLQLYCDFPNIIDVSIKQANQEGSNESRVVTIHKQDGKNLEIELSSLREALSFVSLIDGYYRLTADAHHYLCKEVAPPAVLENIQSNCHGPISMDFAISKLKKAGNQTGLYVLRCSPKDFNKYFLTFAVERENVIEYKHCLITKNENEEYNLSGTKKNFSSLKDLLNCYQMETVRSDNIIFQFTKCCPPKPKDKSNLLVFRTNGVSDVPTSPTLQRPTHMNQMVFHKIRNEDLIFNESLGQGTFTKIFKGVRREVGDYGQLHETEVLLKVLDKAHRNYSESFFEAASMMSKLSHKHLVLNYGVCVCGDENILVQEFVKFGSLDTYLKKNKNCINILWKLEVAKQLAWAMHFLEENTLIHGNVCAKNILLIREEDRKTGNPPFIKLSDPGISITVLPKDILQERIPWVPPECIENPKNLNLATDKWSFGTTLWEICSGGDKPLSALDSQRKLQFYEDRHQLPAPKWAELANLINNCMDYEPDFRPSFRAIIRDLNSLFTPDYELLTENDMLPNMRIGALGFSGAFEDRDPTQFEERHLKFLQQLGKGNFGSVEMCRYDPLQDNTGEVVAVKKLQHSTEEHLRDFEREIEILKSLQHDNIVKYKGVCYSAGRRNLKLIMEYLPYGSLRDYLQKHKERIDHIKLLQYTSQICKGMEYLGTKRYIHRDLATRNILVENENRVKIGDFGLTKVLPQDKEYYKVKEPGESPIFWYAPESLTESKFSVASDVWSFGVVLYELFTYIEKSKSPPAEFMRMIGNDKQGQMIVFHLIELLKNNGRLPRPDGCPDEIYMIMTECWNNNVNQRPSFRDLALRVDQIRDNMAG

[17] = system: Tyrosine-protein kinase ABL1 (Homo sapiens), P00519 [T315I]; experiment: Binding affinity to human ABL1 T315I mutant at 50 nM by cell-based competition binding assay relative to control in presence of DTT; method in brief: as §3

- Activity [1]: 22%
- Activity [2]: 100%
- Activity [3]: 54%
- Activity [4]: 4.8%
- Activity [5]: 7.4%
- Activity [6]: 85%
- Activity [7]: 98%
SMILES: CO[C@@H]1[C@H](N(C)C(=O)CCC(=O)NCCC(=O)NCCC(=O)NCCC(N)=O)C[C@H]2O[C@]1(C)n1c3ccccc3c3c4c(c5c6ccccc6n2c5c31)C(=O)NC4

- Activity [8]: 100%
- Activity [9]: 0%
- Activity [10]: 100%
- Activity [11]: 26%
- Activity [12]: 100%
- Activity [13]: 87%
- Activity [14]: 66%
SMILES: CO[C@@H]1[C@H](N(C)C(=O)CCC(=O)NCCC(=O)NCCC(=O)NCCC(=O)NCCC(=O)NCCC(=O)NCCC(=O)NCCC(=O)N[C@H]2CSSC[C@@H](C(=O)NCC(N)=O)NC(=O)CNC(=O)[C@H](Cc3ccccc3)NC(=O)[C@H](C(C)C)NC(=O)[C@H](CCCNC(=N)N)NC(=O)[C@H](Cc3ccccc3)NC(=O)[C@H](C(C)C)NC2=O)C[C@H]2O[C@]1(C)n1c3ccccc3c3c4c(c5c6ccccc6n2c5c31)C(=O)NC4 ({Staurosporine-Suc-βAla-βAla-βAla-βAla-βAla-βAla-βAla}-CVFRVFGCG-NH2; disulfide 1-8)

- Activity [15]: 100%
- Activity [16]: 42%
- Activity [17]: 100%
SMILES: CO[C@@H]1[C@H](N(C)C(=O)CCC(=O)NCCC(=O)NCCC(=O)NCCC(=O)NCCC(=O)NCCC(=O)NCCC(=O)NCCC(=O)N[C@H]2CNC(=O)C[C@@H](C(N)=O)NC(=O)CNC(=O)[C@H](Cc3ccccc3)NC(=O)[C@H](C(C)C)NC(=O)[C@H](CCCNC(=N)N)NC(=O)[C@H](Cc3ccccc3)NC(=O)[C@H](C(C)C)NC2=O)C[C@H]2O[C@]1(C)n1c3ccccc3c3c4c(c5c6ccccc6n2c5c31)C(=O)NC4 ({Staurosporine-Suc-βAla-βAla-βAla-βAla-βAla-βAla-βAla}-[Dap]VFRVFGD-NH2; lactam 1-8)
